Sampled rows, rich in hits. Any-hit rate of the full collection: about 5.2%.
M1 antagonist – blocks the rat M1 muscarinic receptor response to acetylcholine. B-score at 10 µM. 3.4% of 64,000 active. CHO-M1 cells, Fluo-4 calcium, ACh EC80 antagonist mode; hits give low values. AID 628;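 active = calcium fluorescence response, raw or row-and-column corrected B-score, differing from the plate sample mean either way at a set confidence level, mostly lower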
AP ELISA ortho – orthogonal test for alternative complement pathway inhibitors | Human serum alternative complement pathway, LPS-coated ELISA, C3 deposition; tested in compound mixtures | inhibition, % at 5 µM | 0.08% of 62,000 active;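 active = inhibition above 30% in each of the two pooled mixtures holding the compound, so the lower value exceeds 30%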
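Assay system: human serum alternative complement pathway, C3 deposition on LPS-coated wells; Dosing: 5 µM per compound in ten-compound mixtures; Detection: Anti-C3 ELISA, OD 450 nm; Buffer or medium: Mg2+-EGTA GVB++ buffer containing human serum at 1:15 dilution; Timing: 1 h at 37 °C; Replication: two different pools per compound.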
E coli WT exp – E. coli BW25113 growth inhibition, expanded screen. OD600 absorbance. growth inhibition, % at 100 µM. 0.15% of 98,000 active. AID 710;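 active = growth inhibition above about 50% at one test dose, limit read from the data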;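 note: growth measured after 20 h incubation at 37 °C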
WNV NS2B-NS3 inh – blocks West Nile virus NS2B-NS3 protease activity; P06935; WNV NS2B-NS3 protease, fluorogenic substrate Ex360/Em465; hits give low values; z-score (no concentration beside the values); 0.18% of 65,000 active; in the data active = z-score below about -3
Target sequence (P06935 1371-1501 limits assumed): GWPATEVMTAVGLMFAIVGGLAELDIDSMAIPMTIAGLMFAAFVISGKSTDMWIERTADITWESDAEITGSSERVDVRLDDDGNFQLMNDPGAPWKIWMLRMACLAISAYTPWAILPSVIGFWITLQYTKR
Target sequence (P06935 1502-1679 limits assumed): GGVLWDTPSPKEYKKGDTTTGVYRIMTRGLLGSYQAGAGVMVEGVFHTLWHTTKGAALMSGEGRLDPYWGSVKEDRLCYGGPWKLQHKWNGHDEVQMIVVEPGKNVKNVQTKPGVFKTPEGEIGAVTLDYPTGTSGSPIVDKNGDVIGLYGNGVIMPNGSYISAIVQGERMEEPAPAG
tolC growth inh – growth inhibitors of E. coli BW25113 tolC mutant | OD615 | growth inhibition, % at 10 µM (by protocol) | 2.2% of 65,000 active | AID 573;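 active = growth inhibition at or above a cutoff equal to the mean over every tested compound plus 3 SD, cut at about 60% in these data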;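 note: growth measured after 20 h incubation at 37 °C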
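Test system: E. coli BW25113 ΔtolC::kan bacteria | Medium: Kanamycin-containing LB broth (50 µg/mL) | Dosing: One dose of 10 µM final | Times: 20 h incubation with compound, 37 °C | Detection: Optical density read at 615 nm | Read-out basis: Percent growth inhibition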
M1 agonist – agonists of M1 muscarinic receptor; CHO-M1 cells, Fluo-4 calcium fluorescence, agonist mode; hits give high values; 3% of 64,000 active; AID 626; B-score at 10 µM;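 active = fluorescence rise, raw or as B-score row- and column-corrected plate score, outside the 99.7% band of its plate's samples, either direction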
M1 ag confirm – rat M1 muscarinic agonism, confirmation | shares compounds with M1 agonist | fluorescence change (max-min) at 10 µM | CHO-M1 cells, Fluo-4 calcium fluorescence, agonist mode; actives lie on both sides | 19% of 1,700 active | AID 1488;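 active = fluorescence change differs from the solvent-only DMSO control mean at a set confidence level in both duplicate runs; inconclusive = differs from solvent-only control mean in just one of two runs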;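 note: an EC20 dose of acetylcholine follows compound addition during the same imaging run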
M4 ag counter – counter-screen for M1 agonists: activity at rat M4 receptor; shares compounds with M1 agonist; CHO M4/Gqi5 cells, Fluo-4 calcium fluorescence, agonist mode; actives lie on both sides; fluorescence change (max-min) at 10 µM; 9% of 1,700 active; AID 1741;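 active = fluorescence change differing from the plate's solvent-only control wells at 99.7% confidence in both duplicates, whether higher or lower; inconclusive = differs from solvent controls in only one of two duplicates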
Numbers stand for hits.

For CCOc1ccc(N2CC(=O)N/C2=N\c2nc(C)cc(C)n2)cc1 the results were AP ELISA ortho inactive, E coli WT exp inactive, WNV NS2B-NS3 inh inactive and tolC growth inh inactive.
For Cc1ccc(C2CC(C(F)(F)F)n3ncc(C(=O)NCc4ccco4)c3N2)cc1 (stereo not given) the results were M1 antagonist inactive, AP ELISA ortho inactive, E coli WT exp inactive, WNV NS2B-NS3 inh inactive, tolC growth inh inactive and M1 agonist inactive.
CCN(CC)C(=O)C1=C(C)Nc2nnnn2C1c1cccnc1 (stereo not given) was read as M1 antagonist inactive, AP ELISA ortho inactive, E coli WT exp inactive, WNV NS2B-NS3 inh inactive, tolC growth inh inactive and M1 agonist inactive.
CN1CCC(NC(=O)c2cccs2)CC1 was read as M1 antagonist inactive, AP ELISA ortho inactive, E coli WT exp inactive, WNV NS2B-NS3 inh inactive, tolC growth inh inactive, M1 agonist 6.6, M1 ag confirm inactive and M4 ag counter inconclusive.
For O=C(Cc1nc2ccccc2s1)c1ccc(O)cc1O the results were M1 antagonist inactive, AP ELISA ortho inactive, E coli WT exp inactive, WNV NS2B-NS3 inh inactive, tolC growth inh inactive, M1 agonist -1.8, M1 ag confirm inactive and M4 ag counter inactive.
Screening O=C(COC(=O)CCc1c[nH]c(=O)[nH]1)Nc1cccc(Cl)c1 returned M1 antagonist inactive, AP ELISA ortho inactive, E coli WT exp inactive, WNV NS2B-NS3 inh inactive, tolC growth inh inactive, M1 agonist 5.18, M1 ag confirm inactive and M4 ag counter inactive.
`O=C(O)c1ccccc1S(=O)(=O)c1ccccc1CO` gave M1 antagonist inactive, AP ELISA ortho inactive, E coli WT exp inactive, WNV NS2B-NS3 inh inactive, tolC growth inh inactive, M1 agonist 8.03, M1 ag confirm inactive and M4 ag counter inactive.
`O=C(c1cc2nc(-c3ccco3)cc(C(F)(F)F)n2n1)N1CCN(c2ccccn2)CC1` gave M1 antagonist inactive, AP ELISA ortho inactive, E coli WT exp inactive, WNV NS2B-NS3 inh inactive, tolC growth inh inactive, M1 agonist 2.49, M1 ag confirm inconclusive and M4 ag counter inactive.
COc1ccc(N(Cc2ccccc2)C(=O)CSc2nnc(Cn3nnc4ccccc43)o2)cc1 was read as E coli WT exp inactive.
`COc1ccc(CN/C(C)=C(/C#N)C(N)=O)cc1OC` gave M1 antagonist inactive, AP ELISA ortho inactive, E coli WT exp inactive, WNV NS2B-NS3 inh inactive, tolC growth inh inactive and M1 agonist inactive.
For COC(=O)c1cc(COc2ccc3c4c(c(=O)oc3c2)CCC4)c(C)o1 the results were E coli WT exp inactive.
Screening CC(C)N1CCc2c(sc(NC(=O)c3ccc(S(=O)(=O)N4CCOCC4)cc3)c2C(N)=O)C1 returned M1 antagonist inactive, AP ELISA ortho inactive, E coli WT exp inactive, WNV NS2B-NS3 inh inactive, tolC growth inh inactive, M1 agonist 8.9, M1 ag confirm inactive and M4 ag counter inactive.
Screening CC1CC(C)CN(C2CCN(Cc3cccnc3)CC2)C1 (stereo not given) returned E coli WT exp inactive.
For O=C(Cc1ccc(-n2cccc2)cc1)NCc1cccs1 the results were M1 antagonist inactive, AP ELISA ortho inactive, E coli WT exp inactive, WNV NS2B-NS3 inh inactive, tolC growth inh inactive and M1 agonist inactive.
Screening CN=c1sc2ccccc2n1CC(O)COCc1ccco1 (stereo not given) returned M1 antagonist inactive, AP ELISA ortho inactive, E coli WT exp inactive, WNV NS2B-NS3 inh inactive, tolC growth inh inactive and M1 agonist inactive.
`CC(=O)Nc1ccc(NC2=CC(=O)CC(C)(C)C2)cc1` gave M1 antagonist inactive, AP ELISA ortho inactive, E coli WT exp inactive, WNV NS2B-NS3 inh inactive, tolC growth inh inactive, M1 agonist 11, M1 ag confirm inconclusive and M4 ag counter inactive.

Assay outcomes: PubChem, several laboratories
